Activity calls are given as the source filed them. The rule behind the calls is not given here.
Key:
A549 = assay: Cytotoxicity against human A549 cells after 48 hrs by sulforhodamine B assay; type: functional; conditions: A549, 48 h; for CC50: read-out: LC50 (the source's name)
Procedure, shortened: (§1)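 Cells seeded at 5×10^3 per well in RPMI and allowed to attach for 18 h in drug-free medium. Samples were added in 3:7 DMSO/H2O, with highest concentration 100 µM, and exposed for 48 h. Cells were fixed with cold TCA at 4 °C for 60 min, stained with 0.4% SRB and solubilized in Tris. OD was read at 490 nm. GI50, TGI and LC50 came from automated analysis following the NCI protocol.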

MDA-MB-231 [1] = assay: Inhibition of histone deacetylase expressed in human MDA-MB-231 cells; type: cell-based
Procedure, shortened: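 Cell extracts from MDA-MB-231 breast carcinoma served as enzyme source. Trichostatin A at 250 nM was the reference inhibitor. Test concentrations were 10, 2, 0.4, 0.08 and 0.016 µg/mL. Data are % inhibition relative to controls.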

HeLa = assay: Inhibition of mitosis in human HeLa cells assessed as G2 checkpoint inhibition by ELISA; type: functional, cell-based
Procedure, shortened: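 ELISA immunoassay in HeLa cells. Paclitaxel and vinblastine (each 1 µg/mL) were control inhibitors. Five fixed concentrations were tested (10, 2, 0.4, 0.08, 0.016 µg/mL). Inhibition and survival are given as % of controls.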

MDA-MB-231 [2] = assay: Cytotoxicity against human MDA-MB-231 cells after 48 hrs by sulforhodamine B assay; type: functional; conditions: MDA-MB-231, 48 h; for CC50: read-out: LC50 (the source's name); procedure, shortened: as §1
[3] = biological target: Hypoxia-inducible factor 1-alpha (Homo sapiens) (UniProt Q16665); assay: Inhibition of HIF1alpha expressed in human HeLa cells at 10 ug/mL by HIF1-luciferase reporter gene assay relative to control; type: cell-based
Chain of Hypoxia-inducible factor 1-alpha (Homo sapiens) (Q16665 whole entry, looked up): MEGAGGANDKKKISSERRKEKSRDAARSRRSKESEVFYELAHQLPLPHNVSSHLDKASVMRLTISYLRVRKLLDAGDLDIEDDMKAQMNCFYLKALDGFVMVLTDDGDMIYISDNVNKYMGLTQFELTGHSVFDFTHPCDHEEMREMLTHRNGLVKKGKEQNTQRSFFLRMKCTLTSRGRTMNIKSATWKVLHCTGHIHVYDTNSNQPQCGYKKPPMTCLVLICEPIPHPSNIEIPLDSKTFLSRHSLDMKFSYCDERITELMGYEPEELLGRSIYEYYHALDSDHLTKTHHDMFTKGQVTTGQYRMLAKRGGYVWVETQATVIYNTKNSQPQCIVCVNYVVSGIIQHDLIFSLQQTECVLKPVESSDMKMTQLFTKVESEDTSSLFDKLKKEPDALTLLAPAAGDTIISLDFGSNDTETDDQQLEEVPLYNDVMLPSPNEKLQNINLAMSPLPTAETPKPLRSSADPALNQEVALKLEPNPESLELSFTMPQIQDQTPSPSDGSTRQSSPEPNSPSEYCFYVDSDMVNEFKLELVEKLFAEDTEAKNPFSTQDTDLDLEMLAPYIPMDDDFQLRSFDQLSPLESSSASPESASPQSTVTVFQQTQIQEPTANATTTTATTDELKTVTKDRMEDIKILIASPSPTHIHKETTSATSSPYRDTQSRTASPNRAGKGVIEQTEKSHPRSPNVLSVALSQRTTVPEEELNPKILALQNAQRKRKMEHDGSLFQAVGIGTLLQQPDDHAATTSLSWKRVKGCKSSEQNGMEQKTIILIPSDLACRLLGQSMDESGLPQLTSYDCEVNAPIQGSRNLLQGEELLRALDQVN
Procedure, shortened: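 HIF1-luc stably transfected HeLa cells were plated at 20,000 cells/well and set for 24 h. They were pretreated 30 min with 1% DMSO vehicle or compound (10, 2, 0.4, 0.08, 0.016 µg/mL), then given 50 µM deferoxamine as hypoxia mimetic for 24 h. Survival was measured by calcein-AM fluorescence (0.1 µM, 30 min, 37 °C), followed by luciferase luminescence. Reported as % of control.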

HT-29 = assay: Cytotoxicity against human HT-29 cells after 48 hrs by sulforhodamine B assay; type: functional; conditions: HT-29, 48 h; procedure, shortened: as §1
[4] = biological target: Epidermal growth factor receptor (Homo sapiens) (UniProt P00533); assay: Inhibition of EGFR expressed in human HeLa cells at 10 ug/mL by AP1-luciferase reporter gene assay relative to control; type: cell-based
Chain of Epidermal growth factor receptor (Homo sapiens) (P00533 whole entry): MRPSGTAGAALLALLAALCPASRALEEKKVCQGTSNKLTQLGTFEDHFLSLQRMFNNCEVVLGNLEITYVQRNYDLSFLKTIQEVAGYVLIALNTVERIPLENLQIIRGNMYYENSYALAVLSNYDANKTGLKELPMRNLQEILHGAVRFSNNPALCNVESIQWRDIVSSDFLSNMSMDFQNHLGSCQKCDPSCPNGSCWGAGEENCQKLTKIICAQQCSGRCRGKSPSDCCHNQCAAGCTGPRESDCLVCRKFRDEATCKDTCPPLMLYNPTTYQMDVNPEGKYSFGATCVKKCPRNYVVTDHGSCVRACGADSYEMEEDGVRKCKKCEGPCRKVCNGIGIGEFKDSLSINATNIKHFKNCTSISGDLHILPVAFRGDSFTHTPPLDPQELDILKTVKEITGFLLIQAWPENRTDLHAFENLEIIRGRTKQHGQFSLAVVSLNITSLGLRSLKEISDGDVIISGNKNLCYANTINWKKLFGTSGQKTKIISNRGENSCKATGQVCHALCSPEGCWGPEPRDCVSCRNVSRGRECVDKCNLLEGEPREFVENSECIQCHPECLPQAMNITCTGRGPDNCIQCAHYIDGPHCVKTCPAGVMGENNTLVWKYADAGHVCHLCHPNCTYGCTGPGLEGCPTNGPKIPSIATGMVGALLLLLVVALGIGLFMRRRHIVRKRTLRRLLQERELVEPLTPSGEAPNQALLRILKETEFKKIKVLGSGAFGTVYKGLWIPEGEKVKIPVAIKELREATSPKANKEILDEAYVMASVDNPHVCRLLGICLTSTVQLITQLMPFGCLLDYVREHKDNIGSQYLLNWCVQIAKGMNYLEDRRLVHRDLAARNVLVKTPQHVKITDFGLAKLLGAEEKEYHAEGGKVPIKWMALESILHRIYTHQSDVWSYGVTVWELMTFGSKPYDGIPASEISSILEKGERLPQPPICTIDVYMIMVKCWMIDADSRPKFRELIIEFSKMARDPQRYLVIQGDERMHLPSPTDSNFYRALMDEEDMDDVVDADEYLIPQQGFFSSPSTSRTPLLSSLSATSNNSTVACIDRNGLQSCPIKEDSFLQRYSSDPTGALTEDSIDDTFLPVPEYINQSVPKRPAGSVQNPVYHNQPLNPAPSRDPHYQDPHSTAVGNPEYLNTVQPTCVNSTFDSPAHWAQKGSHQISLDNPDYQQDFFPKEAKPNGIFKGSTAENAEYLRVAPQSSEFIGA
Procedure, shortened: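 AP1-luc stably transfected HeLa cells were grown in DMEM/10% FBS at 20,000 cells/well and set for 24 h. They were treated with 1% DMSO vehicle or compound (10, 2, 0.4, 0.08, 0.016 µg/mL) before stimulation with EGF at 25 ng/mL. Control inhibitor was AG-1478 at 20 µM. Survival was checked by calcein-AM (0.1 µM, 30 min, 37 °C), then luciferase read by luminescence. Values are % of control.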

[5] = biological target: T1, Catenin beta-1 (Homo sapiens) (UniProt P35222); assay: Inhibition of beta-catenin expressed in human SW480 cells by luciferase reporter gene assay
T1 sequence (whole entry): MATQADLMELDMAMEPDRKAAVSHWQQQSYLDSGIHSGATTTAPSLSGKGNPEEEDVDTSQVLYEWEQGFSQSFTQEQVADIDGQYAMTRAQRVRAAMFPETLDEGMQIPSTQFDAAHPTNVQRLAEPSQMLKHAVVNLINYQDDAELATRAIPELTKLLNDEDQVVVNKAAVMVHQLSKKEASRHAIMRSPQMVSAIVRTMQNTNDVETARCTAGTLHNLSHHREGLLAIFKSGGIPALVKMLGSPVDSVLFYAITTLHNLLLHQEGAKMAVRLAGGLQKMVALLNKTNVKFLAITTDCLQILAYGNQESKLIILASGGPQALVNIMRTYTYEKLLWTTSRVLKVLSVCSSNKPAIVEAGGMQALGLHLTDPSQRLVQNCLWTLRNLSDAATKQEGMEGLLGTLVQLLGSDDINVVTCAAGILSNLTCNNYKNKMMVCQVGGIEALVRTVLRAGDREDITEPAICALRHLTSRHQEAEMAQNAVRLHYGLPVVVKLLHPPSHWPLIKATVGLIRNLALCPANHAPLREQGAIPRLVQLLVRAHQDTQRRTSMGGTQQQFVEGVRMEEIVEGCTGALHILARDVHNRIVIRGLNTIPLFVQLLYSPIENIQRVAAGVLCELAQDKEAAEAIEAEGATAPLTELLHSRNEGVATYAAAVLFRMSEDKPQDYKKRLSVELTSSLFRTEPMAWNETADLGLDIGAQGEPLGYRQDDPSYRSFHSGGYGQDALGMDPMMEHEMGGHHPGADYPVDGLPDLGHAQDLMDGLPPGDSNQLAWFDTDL

COC(=O)[C@@H]1C[C@]2(CC=C(C)C)c3ccccc3N3C(=N)[C@@H](Cc4ccccc4)N1[C@@H]32
GI50 (A549): 12 µM | TGI (A549): 24.1 µM | CC50 (A549): 24.1 µM | Activity (MDA-MB-231 [1]): inactive | Activity (HeLa): inactive | GI50 (MDA-MB-231 [2]): 9.39 µM | TGI (MDA-MB-231 [2]): 24.1 µM | CC50 (MDA-MB-231 [2]): 24.1 µM | inhibition [3]: 61% | GI50 (HT-29): > 100 µM | LC50 (concentration killing 50% of cells) (HT-29): > 100 µM | TGI (HT-29): > 100 µM | inhibition [4]: 0% | Activity [5]: inactive

COC(=O)[C@@H]1C[C@@]2(Br)c3cc(Br)ccc3N3C(=N)C4(CCCCC4)N1[C@H]32
GI50 (A549): 7.24 µM | TGI (A549): 10.8 µM | CC50 (A549): 16.1 µM | Activity (MDA-MB-231 [1]): inactive | Activity (HeLa): inactive | GI50 (MDA-MB-231 [2]): 6.21 µM | TGI (MDA-MB-231 [2]): 8.49 µM | CC50 (MDA-MB-231 [2]): > 100 µM | GI50 (HT-29): 7.45 µM | LC50 (concentration killing 50% of cells) (HT-29): 14.1 µM | TGI (HT-29): 9.31 µM | inhibition [4]: 83% | Activity [5]: inactive

COC(=O)[C@@H]1C[C@@]2(CC=C(C)C)c3ccccc3N3C(=N)C(C)(C)N1[C@H]32
GI50 (A549): 5.66 µM | TGI (A549): 28.3 µM | CC50 (A549): 28.3 µM | Activity (MDA-MB-231 [1]): inactive | Activity (HeLa): inactive | GI50 (MDA-MB-231 [2]): 11 µM | TGI (MDA-MB-231 [2]): 28.3 µM | CC50 (MDA-MB-231 [2]): 28.3 µM | inhibition [3]: 73% | GI50 (HT-29): 4.24 µM | LC50 (concentration killing 50% of cells) (HT-29): 28.3 µM | TGI (HT-29): 28.3 µM | inhibition [4]: 0% | Activity [5]: inactive

COC(=O)[C@@H]1C[C@@]2(CC=C(C)C)c3ccccc3N3C(=N)[C@H](Cc4ccccc4)N1[C@H]32
GI50 (A549): 22.1 µM | TGI (A549): 24.1 µM | CC50 (A549): 24.1 µM | Activity (MDA-MB-231 [1]): inactive | Activity (HeLa): inactive | GI50 (MDA-MB-231 [2]): > 100 µM | TGI (MDA-MB-231 [2]): > 100 µM | CC50 (MDA-MB-231 [2]): > 100 µM | inhibition [3]: 78% | GI50 (HT-29): 20.2 µM | LC50 (concentration killing 50% of cells) (HT-29): 24.1 µM | TGI (HT-29): 24.1 µM | inhibition [4]: 20% | Activity [5]: inactive

COC(=O)[C@@H]1C[C@@]2(CC=C(C)C)c3ccccc3N3C(=N)[C@H](c4ccccc4)N1[C@H]32
GI50 (A549): > 100 µM | TGI (A549): > 100 µM | CC50 (A549): > 100 µM | Activity (MDA-MB-231 [1]): inactive | Activity (HeLa): inactive | GI50 (MDA-MB-231 [2]): > 100 µM | TGI (MDA-MB-231 [2]): > 100 µM | CC50 (MDA-MB-231 [2]): > 100 µM | inhibition [3]: 78% | GI50 (HT-29): > 100 µM | LC50 (concentration killing 50% of cells) (HT-29): > 100 µM | TGI (HT-29): > 100 µM | inhibition [4]: 13% | Activity [5]: inactive

COC(=O)[C@@H]1C[C@@]2(Br)c3cc(Br)ccc3N3C(=N)C(C)(C)N1[C@H]32
GI50 (A549): > 100 µM | TGI (A549): > 100 µM | CC50 (A549): > 100 µM | Activity (MDA-MB-231 [1]): inactive | Activity (HeLa): inactive | GI50 (MDA-MB-231 [2]): > 100 µM | TGI (MDA-MB-231 [2]): > 100 µM | CC50 (MDA-MB-231 [2]): > 100 µM | inhibition [3]: 55% | GI50 (HT-29): > 100 µM | LC50 (concentration killing 50% of cells) (HT-29): > 100 µM | TGI (HT-29): > 100 µM | inhibition [4]: 45% | Activity [5]: inactive

COC(=O)[C@@H]1C[C@H]2c3ccccc3N3C(=N)C4(CCCCC4)N1[C@@H]23
GI50 (A549): 9.23 µM | TGI (A549): 9.23 µM | CC50 (A549): 9.23 µM | Activity (MDA-MB-231 [1]): inactive | Activity (HeLa): inactive | GI50 (HT-29): 9.23 µM | LC50 (concentration killing 50% of cells) (HT-29): 9.23 µM | TGI (HT-29): 9.23 µM | Activity [5]: inactive

COC(=O)[C@@H]1C[C@@]2(CC=C(C)C)c3ccccc3N3C(=N)[C@H](C(C)(C)C)N1[C@H]32
GI50 (A549): > 100 µM | TGI (A549): > 100 µM | CC50 (A549): > 100 µM | Activity (MDA-MB-231 [1]): inactive | Activity (HeLa): inactive | GI50 (MDA-MB-231 [2]): 15.2 µM | TGI (MDA-MB-231 [2]): 26.2 µM | CC50 (MDA-MB-231 [2]): 26.2 µM | inhibition [3]: 83% | GI50 (HT-29): > 100 µM | LC50 (concentration killing 50% of cells) (HT-29): > 100 µM | TGI (HT-29): > 100 µM | inhibition [4]: 0% | Activity [5]: inactive

COC(=O)[C@@H]1C[C@@]2(Br)c3ccccc3N3C(=N)[C@H](C(C)(C)C)N1[C@H]32
GI50 (A549): > 100 µM | TGI (A549): > 100 µM | CC50 (A549): > 100 µM | Activity (MDA-MB-231 [1]): inactive | Activity (HeLa): inactive | GI50 (MDA-MB-231 [2]): 17.6 µM | TGI (MDA-MB-231 [2]): 25.5 µM | CC50 (MDA-MB-231 [2]): 25.5 µM | inhibition [3]: 70% | GI50 (HT-29): > 100 µM | LC50 (concentration killing 50% of cells) (HT-29): > 100 µM | TGI (HT-29): > 100 µM | inhibition [4]: 0% | Activity [5]: inactive

COC(=O)[C@@H]1C[C@H]2c3ccccc3N3C(=N)C(C)(C)N1[C@@H]23
Activity (MDA-MB-231 [1]): inactive | Activity (HeLa): inactive | Activity [5]: inactive

C=CC[C@@]12C[C@@H](C(=O)OC)N3[C@@H]1N(C(=N)C31CCCCC1)c1ccccc12
GI50 (A549): 23.3 µM | TGI (A549): 24.1 µM | CC50 (A549): 25.2 µM | Activity (MDA-MB-231 [1]): inactive | Activity (HeLa): inactive | GI50 (MDA-MB-231 [2]): 23.5 µM | TGI (MDA-MB-231 [2]): 24.6 µM | CC50 (MDA-MB-231 [2]): 25.7 µM | GI50 (HT-29): 22.4 µM | LC50 (concentration killing 50% of cells) (HT-29): 25.2 µM | TGI (HT-29): 23.5 µM | inhibition [4]: 52% | Activity [5]: inactive

COC(=O)[C@@H]1C[C@@]2(Br)c3cc(Br)ccc3N3C(=N)[C@H](C(C)(C)C)N1[C@H]32
GI50 (A549): > 100 µM | TGI (A549): > 100 µM | CC50 (A549): > 100 µM | Activity (MDA-MB-231 [1]): inactive | Activity (HeLa): inactive | GI50 (MDA-MB-231 [2]): > 100 µM | TGI (MDA-MB-231 [2]): > 100 µM | CC50 (MDA-MB-231 [2]): > 100 µM | inhibition [3]: 73% | GI50 (HT-29): > 100 µM | LC50 (concentration killing 50% of cells) (HT-29): > 100 µM | TGI (HT-29): > 100 µM | inhibition [4]: 0% | Activity [5]: inactive

Reference: ChEMBL document CHEMBL1152234, “Synthesis and antitumoral evaluation of indole alkaloid analogues containing an hexahydropyrrolo[1',2',3':1,9a,9]imidazo[1,2-a]indole skeleton” (2008)
